Experimental data collected from several papers.
Lines come from different studies, so protocols differ.
Target: Vascular endothelial growth factor receptor 1 (FLT1, Homo sapiens, UniProt P17948)
Sequence (P17948 827-1158, limits assumed, as in one of the studies): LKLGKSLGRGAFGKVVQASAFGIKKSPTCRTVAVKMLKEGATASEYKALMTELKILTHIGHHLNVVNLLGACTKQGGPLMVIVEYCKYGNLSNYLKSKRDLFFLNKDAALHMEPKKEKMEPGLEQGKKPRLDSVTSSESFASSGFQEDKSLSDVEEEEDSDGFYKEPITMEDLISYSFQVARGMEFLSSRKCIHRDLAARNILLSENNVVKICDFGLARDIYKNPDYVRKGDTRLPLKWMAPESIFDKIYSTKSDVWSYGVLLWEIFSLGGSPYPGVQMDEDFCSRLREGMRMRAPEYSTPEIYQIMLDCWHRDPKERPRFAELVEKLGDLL

Compound	read-out	action	technique	quantity	value
Cc1cnc(-c2ccc(-c3ccc(NC(=O)Nc4c(F)cc(F)cc4F)cc3F)c3c2C(=O)NC3)[nH]1	binding	–	competition with immobilised ligand	Kd	0.013 µM
CC(C)(C)n1nc(-c2ccc3nc(OC4CC4)ccc3c2)c(C(N)=O)c1N	cell-free assay	–	–	IC50	8.38 µM
C=CC(=O)Nc1cccc(CN2C(=O)N(c3c(Cl)c(OC)cc(OC)c3Cl)Cc3cnc(NCCCCN(CC)CC)nc32)c1	binding	–	competition with immobilised ligand	Kd	0.032 µM
COc1ccc2c(Oc3ccc4c(C(=O)Nc5ccccc5N)cccc4c3)ccnc2c1	enzyme activity	inhibitor	–	IC50	0.008 µM
CC(C)(C)n1nc(-c2cnc3cc(OC4CC4)ccc3c2)c(C(N)=O)c1N	cell-free assay	–	–	IC50	> 10 µM
Cc1ccc(C(=O)Nc2ccc(Oc3cc4cnn(C)c4cc3-c3cn[nH]c3)c(F)c2)c(=O)n1-c1ccc(F)cc1	enzyme activity in cells	inhibitor	–	IC50	> 1 µM
Cc1ccc(NC(=O)c2ccc(C)c(C(F)(F)F)c2)cc1C#Cc1nn(C2CCC(O)CC2)c2ncnc(N)c12 (centres unmarked)	enzyme activity	inhibitor	radiometric	IC50	0.015 µM
CNC(=O)c1cc2c(Oc3ccc(NC(=O)C4(C(=O)Nc5ccc(F)cc5)CC4)cc3)ccnc2cc1OC	enzyme activity	inhibitor	radiometric	IC50	0.013 µM
